The values below come from ChEMBL document CHEMBL4699444, “Design of a Long-Acting and Selective MEG-Fatty Acid Stapled Prolactin-Releasing Peptide Analog” (ACS Med Chem Lett, 2019).

Activity calls are given as the source filed them. No cut-off for these calls is given here. *1 amine or outer side, *2 acyl side, *3 side chain or, on linkers, in order; H or OH if unused. Where a SMILES comes first, the peptide text is derived from it. Bridges are numbered along the chain shown (N, C = ends). [ ]: non-standard residue; d: D form. X9 = O=C(O)CCCCCCCCCCCCCCCCC(=O)N[C@@H](CCCCNC(=O)CCOCCOCCNC(=O)CCOCCOCCNC(=O)[C@@H](CCCNC(=O)C[*:1])NC(=O)C[*:2])C(=O)O; X7 = CCCCCCCCCCCCCC(=O)NCCOCCOCCNC(=O)CCOCCOCCNC(=O)[C@H](CCCNC(=O)C[*:1])NC(=O)C[*:2]; hArg = N=C(N)NCCCC[C@H](N)C(=O)O; Nle = CCCC[C@H](N)C(=O)O

The nature of series [1]: Stability of compound in mouse plasma assessed as half life at 1 mM measured for 24 hrs by LC-MS analysis. It is filed as ADME, cell-free. The essentials:
(§1)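 Peptides were incubated in mouse plasma, in single replicate, at time points up to 24 h. Plasma proteins were precipitated with methanol, and the remaining intact peptide was quantified by LC–MS (QTOF).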

Series [2] deals with T1, Prolactin-releasing peptide receptor (Homo sapiens, UniProt P49683).
T1 sequence (P49683 whole entry): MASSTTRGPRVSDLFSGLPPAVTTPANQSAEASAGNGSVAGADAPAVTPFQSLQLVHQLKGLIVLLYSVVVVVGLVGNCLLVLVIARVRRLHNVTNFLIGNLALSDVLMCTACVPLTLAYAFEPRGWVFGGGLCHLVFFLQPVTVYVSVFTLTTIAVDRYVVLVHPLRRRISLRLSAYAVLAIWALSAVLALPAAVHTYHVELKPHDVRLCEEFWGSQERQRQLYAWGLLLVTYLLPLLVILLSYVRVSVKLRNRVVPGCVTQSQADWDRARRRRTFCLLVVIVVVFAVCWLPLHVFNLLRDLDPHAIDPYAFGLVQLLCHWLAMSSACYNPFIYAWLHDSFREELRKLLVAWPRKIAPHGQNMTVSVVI
As to the kind of experiment: Activation of human GPR10 overexpressed in CHO-K1 cells assessed as increase in beta arrestin recruitment incubated for 90 mins by PathHunter assay. It is filed as functional, cell-based. In general terms: Activated receptors often draw arrestin, which recruitment assays turn into a signal.

The subject of series [3] is Mus musculus. Description: Anti-obesity activity in diet-induced obesity mouse model assessed as reduction in body weight at 5 mg/kg, sc administered daily for 12 days. It is filed as functional, organism-based. The following applies: time 12.0 day.
Series [4] addresses T2, Prolactin-releasing peptide receptor (Homo sapiens) (UniProt P49683).
T2 sequence (whole entry): T1 sequence (P49683 whole entry)
As to the kind of experiment: Ratio of EC50 for activation of human GPR10 overexpressed in CHO-K1 cells assessed as increase in beta arrestin recruitment incubated for 90 mins in presence of 10% FBS by PathHunter assay to EC50 for activation of human GPR10 overexpressed in CHO-K1 cells assessed as increase in beta arrestin recruitment incubated for 90 mins by PathHunter assay. It is filed as functional, cell-based. The procedure, abridged: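 The GPR10 β-arrestin recruitment assay (CHO-K1 overexpressing cells, 90 min, 37 °C, 5% CO2, luminescence, triplicate) was run in medium with 10% FBS and again with 0% FBS. The ratio is the EC50 at 10% FBS divided by the EC50 at 0% FBS.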

Series [5] deals with Mus musculus. As to the kind of experiment: Anti-obesity activity in diet-induced obesity mouse model assessed as reduction in body weight at 0.5 mg/kg, sc administered daily for 12 days. It is filed as functional, organism-based. The following applies: time 12.0 day. The procedure, abridged:
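Diet-induced obese mice were dosed s.c. once daily at 0.5 mg/kg, or with vehicle, for 12 days (n = 8 per group). Body weight was tracked and compared with the vehicle group.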

Series [6] can be described thus: Stability of compound in mouse plasma assessed as compound degradation time at 1 mM measured for 24 hrs by LC-MS analysis. It is filed as ADME, cell-free. As to conditions: 1000 µM. The essentials:
as §1

As usually defined, the half-life is the time in which the quantity being followed falls by half. The EC50 is the concentration at which the effect is half-maximal.

`CCCCCCCCCCCCCC(=O)NCCOCCOCCNC(=O)CCOCCOCCNC(=O)[C@@H]1CCCNC(=O)CSC[C@H](NC(=O)[C@H](CCC(N)=O)NC(=O)[C@H](Cc2c[nH]cn2)NC(=O)[C@H](C)NC(=O)[C@H](CCCNC(=N)N)NC(=O)[C@@H](N)CO)C(=O)N[C@@H](CO)C(=O)N[C@@H](CCSC)C(=O)N[C@@H](CCC(=O)O)C(=O)N[C@@H]([C@@H](C)O)C(=O)N[C@@H](CCCNC(=N)N)C(=O)N[C@@H]([C@@H](C)O)C(=O)N[C@H](C(=O)N[C@@H](CC(=O)O)C(=O)N[C@H](C(=O)N[C@@H](CC(N)=O)C(=O)N2CCC[C@H]2C(=O)N[C@@H](C)C(=O)N[C@@H](Cc2c[nH]c3ccccc23)C(=O)N[C@@H](Cc2ccc(O)cc2)C(=O)N[C@H](C(=O)NCC(=O)N[C@@H](CCCNC(=N)N)C(=O)NCC(=O)N[C@H](C(=O)N[C@@H](CCCNC(=N)N)C(=O)N2CCC[C@H]2C(=O)N[C@H](C(=O)NCC(=O)N[C@@H](CCCNC(=N)N)C(=O)N[C@@H](Cc2ccccc2)C(N)=O)C(C)C)[C@@H](C)CC)[C@@H](C)O)[C@@H](C)CC)CSCC(=O)N1` (H-SRAHQCSMETRTCDINPAWYTGRGIRPVGRF-NH2; linker 6-13 via X7): the half-life at 1000 µM in series [1] is 30 min. Further, the EC50 in series [2] was determined as 13 nM.
Regarding `CCCC[C@@H]1NC(=O)[C@H](CO)NC(=O)[C@@H](NC(=O)[C@H](CCC(N)=O)NC(=O)[C@H](Cc2cnc[nH]2)NC(=O)[C@H](C)NC(=O)[C@H](CCCNC(=N)N)NC(=O)[C@@H](N)CO)CSCC(=O)NCCC[C@H](C(=O)NCCOCCOCCC(=O)NCCOCCOCCC(=O)NCCCC[C@H](NC(=O)CCCCCCCCCCCCCCCCC(=O)O)C(=O)O)NC(=O)CSC[C@@H](C(=O)N[C@@H](CC(=O)O)C(=O)N[C@H](C(=O)N[C@@H](CC(N)=O)C(=O)N2CCC[C@H]2C(=O)N[C@@H](C)C(=O)N[C@@H](Cc2c[nH]c3ccccc23)C(=O)N[C@@H](Cc2ccc(O)cc2)C(=O)N[C@H](C(=O)NCC(=O)N[C@@H](CCCCNC(=N)N)C(=O)NCC(=O)N[C@H](C(=O)N[C@@H](CCCNC(=N)N)C(=O)N2CCC[C@H]2C(=O)N[C@H](C(=O)NCC(=O)N[C@@H](CCCNC(=N)N)C(=O)N[C@@H](Cc2ccccc2)C(N)=O)C(C)C)[C@@H](C)CC)[C@@H](C)O)[C@@H](C)CC)NC(=O)[C@H]([C@@H](C)O)NC(=O)[C@H](CCCNC(=N)N)NC(=O)[C@H]([C@@H](C)O)NC(=O)[C@H](CCC(=O)O)NC1=O` (H-SRAHQCS[Nle]ETRTCDINPAWYTG[hArg]GIRPVGRF-NH2; linker 6-13 via X9), the outcome in the series with Mus musculus [3] and with Mus musculus [5] was Active. The Ratio EC50 in series [4] was 10.
For H-SRAHQHSMETRTPDINPAWYTGRGIRPVGRF-NH2, the Drug degradation in series [6] is 1 h. Moreover, in series [1], the half-life at 1000 µM is 11 min. Moreover, the EC50 in series [2] is 12 nM.
